# NPY1 pot ag: NPY-Y1 receptor potentiators or agonists, primary screen, cell-based. 220,000 compounds, 0.37% hits. Neuropeptide Y receptor type 1 (Homo sapiens), P25929. activation, % at 3.6 µM. NPY-Y1 expressing cells, potentiator/agonist activation; in the data active = activation above about 33%, passing the limit was not always enough;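 also: cells stimulated with NPY at EC10 then isoproterenol at EC100; 0% = low agonist plus stimulus and 100% = saturating agonist plus stimulus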
# NPY-Y2 antag: NPY-Y2 receptor antagonists, primary screen, cell-based. inhibition, % at 2.7 µM. NPY-Y2 expressing cells, antagonist mode. 140,000 compounds, 0.99% hits. Neuropeptide Y receptor type 2 (Homo sapiens), P49146;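 also: 0% = vehicle with agonist challenge and 100% = reference antagonist with challenge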
# Target sequence (P49146 whole entry, looked up): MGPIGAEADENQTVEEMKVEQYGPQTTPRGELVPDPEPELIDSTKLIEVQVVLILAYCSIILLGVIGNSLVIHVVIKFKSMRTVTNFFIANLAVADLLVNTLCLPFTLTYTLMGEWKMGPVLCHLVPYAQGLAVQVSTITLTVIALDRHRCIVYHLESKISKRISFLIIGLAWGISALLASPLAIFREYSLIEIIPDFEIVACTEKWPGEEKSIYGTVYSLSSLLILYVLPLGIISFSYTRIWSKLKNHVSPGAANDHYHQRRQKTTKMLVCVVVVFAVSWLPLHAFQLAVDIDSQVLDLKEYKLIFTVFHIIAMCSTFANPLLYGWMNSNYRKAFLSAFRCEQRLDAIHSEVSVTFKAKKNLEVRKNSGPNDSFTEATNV
# NPY2 pot ag: NPY-Y2 potentiators or agonists, primary screen, cell-based; cells expressing NPY-Y2, potentiator/agonist read-out; Neuropeptide Y receptor type 2 (Homo sapiens), P49146; activation, % at 3.6 µM; 220,000 compounds, 0.45% hits; in the data active = activation above about 27%;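 also: cells stimulated with NPY near EC25 plus isoproterenol at EC100; 0% = vehicle plus submaximal agonist and 100% = vehicle plus saturating agonist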
# NPY Y1 blocker: NPY-Y1 receptor antagonists, primary screen, cell-based | HEK293-CNG Y1 cells, membrane potential fluorescence; NPY at EC95, then isoproterenol | inhibition, % at 3.6 µM | 200,000 compounds, 1% hits;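 active = inhibition above the campaign mean inhibition of all tested compounds plus 3 SD, cut at about 20% in these data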;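 also: 0% = DMSO wells given NPY plus isoproterenol and 100% = isoproterenol alone without NPY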
#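 Material: Y1- and CNG-channel-expressing HEK293 cells / Probe or stimulus: NPY 25 nM then isoproterenol 1 µM plus Ro 20-1724 25 µM / Doses: 3.6 µM single dose, DMSO 0.4% / Schedule: compound incubation 1 h at room temperature, readout 45 min post-stimulation / Signal: membrane potential fluorescence / Benchmarks: isoproterenol-only wells as full block versus NPY-plus-isoproterenol wells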
# NPY1 antag conf: NPY-Y1 receptor antagonists, retest of hits, confirmation, HEK293-CNG cells, membrane potential fluorescence, triplicate; inhibition, % at 3.6 µM; shares compounds with NPY Y1 blocker; 1,200 compounds, 21% hits; AID 1254, 2008; cAMP; NPY challenge against isoproterenol-raised cAMP; in the data active = inhibition above about 20%;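 also: 0% = vehicle with agonist plus stimulus and 100% = stimulus alone without agonist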
# NPY2 antag ctr: NPY-Y2 receptor antagonists, selectivity check, confirmation, counter-screen for NPY-Y1 antagonist project, HEK293-CNG cells, membrane potential fluorescence, triplicate; shares compounds with NPY Y1 blocker; antagonism; cells given NPY, then isoproterenol; inhibition, % at 3.6 µM; 1,200 compounds, 28% hits;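 also: 0% = DMSO with agonist challenge and 100% = reference antagonist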
# The depositor's hits bear a star; x = no result shown; ! = not confirmed by another sample. Hits are enriched below; roughly 1.8% of the tested compounds scored in any of these assays. Rule as the data show it, unless noted: active = inhibition above about 17%; inactive = the rest.
SMILES,NPY1 pot ag,NPY-Y2 antag,NPY2 pot ag,NPY Y1 blocker,NPY1 antag conf,NPY2 antag ctr
Cc1cc(C)c(OC2(c3ccccc3)OC(=O)c3ccccc32)c(C)c1 (stereo unspecified),-8.2,16.4,-16.7,30.5*,11.0,7.4
CN(CCOC(=O)c1cccc(F)c1)Cc1ccccc1,-2.0,3.0,-2.1,25.5*,0.9,3.5
O=C(COC(=O)/C=C/c1ccccc1)Nc1ccccc1Br,-30.2,11.8,-10.2,4.2,x,x
CCOc1ccc(S(=O)(=O)Nc2cc(OC)ccc2OC)cc1,-25.4,8.4,-16.0,27.4*,4.1,16.5
Cc1cc(C)c2c(=O)n(CC(=O)NCCCN3CCN(c4ccccc4F)CC3)sc2n1,11.0,2.9,0.7,-0.3,x,x
COc1cccc(Oc2cn[nH]c2-c2ccc(O)cc2O)c1,-21.9,7.2,15.1,153.2*,61.5*,4.1
CCOc1ccccc1NC(=O)C(NCC1(N2CCCCC2)CCCCC1)c1ccccc1 (stereo unspecified),-27.1,x,-12.8,33.8*,30.9*,29.9*
CCOC(=O)c1c(NC(=O)CSc2nc3cc(Cl)ccc3s2)sc(C(C)=O)c1C,11.2,0.3,1.2,0.9,x,x
Cc1nn(-c2ccccc2)c2sc(C(=O)O)cc12,-52.5,12.7,-19.0,25.1*,22.1*,15.4
CN(CCC#N)C(=S)NC(=O)c1ccc(S(=O)(=O)N2CCOCC2)cc1,9.9,x,3.8,45.8*,0.1,0.0
c1ccc(Oc2ncnc3oc(-c4ccccc4)cc23)cc1,7.2,1.7,-7.9,-1.1,x,x
CCCCC(CCC(=O)Nc1ccccc1C(=O)OCC)C(=O)O (stereo unspecified),-15.9,11.5,-64.0,23.1*,11.4,12.7
CC(C)c1ccc(NC(=O)C2CCCCC2C(=O)O)cc1 (stereo unspecified),-5.8,2.4,6.8,1.5,x,x
COn1c(=O)c(-c2cccs2)[n+]([O-])c2ccccc21,-15.6,10.1,-16.0,25.0*,10.0,7.9
COc1ccc(C(=O)n2c(-c3ccco3)nc3ccccc32)cc1,-30.1,6.6,-16.7,22.6*,8.5,13.9
Cn1ccnc1C1CCCCN1Cc1nc(-c2ccc(Cl)cc2)no1 (stereo unspecified),-15.0,x,-25.6,42.6*,13.4,9.4
CCN1CCN(c2nc(-c3ccccc3)nc3ccccc23)CC1,-36.4,5.1,0.7,21.1*,9.9,5.8
Cc1c(C(=O)OCC(C)C)[nH]c2c1C(=O)CC(c1cccs1)C2 (stereo unspecified),-2.8,8.1,-23.3,30.0*,6.1,23.7*
CC1CCC(C(C)C)C(OC(=O)Cn2c(-c3ccc(Br)cc3)[n+](C)c3ccccc32)C1 (stereo unspecified),-11.3,x,-13.0,44.3*,36.5*,40.5*
O=C(NC1=C(Nc2ccc(Cl)cc2)C(=O)c2ccccc2C1=O)c1ccccc1,-9.1,-3.6,4.4,2.0,x,x
COc1ccc(N(C)S(=O)(=O)c2cccc(C(=O)NC3CCCCC3C)c2)cc1 (stereo unspecified),33.4,x,-7.1,23.6*,14.9,11.3
O=C(COC(=O)CCc1c[nH]c2ccccc12)Nc1cc([N+](=O)[O-])ccc1Cl,-23.8,7.6,-2.7,27.3*,9.0,8.4
COc1ccccc1NC(=O)Cn1nc(-c2ccncc2)nc1SCC(=O)NC1CCCC1,3.8,x,5.2,2.1,x,x
Fc1cnc(N/N=C/c2ccc(-c3ccc(Br)cc3)o2)nc1N1CCOCC1,-5.0,x,-6.8,x,x,x
N#C/C(=C\c1ccc(N2CCOCC2)o1)C(=O)NC1CCCCC1,23.2,x,-6.1,x,x,x
SMILES,NPY1 pot ag,NPY-Y2 antag,NPY2 pot ag,NPY Y1 blocker,NPY1 antag conf,NPY2 antag ctr
O=c1cc(CN2CCN(c3ccccc3)CC2)c2c(ccc3ccccc32)o1,-131.0,5.1,-4.9,44.0*,35.8*,57.1*
O=C1CCc2cc(OCCCCc3nnnn3C3CCCCC3)ccc2N1,-69.7,6.8,-20.9,42.8*!,26.5*,45.9*
CCOC(=O)C1CCN(C(=O)CCS(=O)(=O)c2ccc3c(c2)CC(C)N3C(=O)CC)CC1 (stereo unspecified),-5.6,x,11.5,36.8*,3.0,2.8
Cc1ccc(Cc2cnc(NC(=O)/C(C#N)=C/c3ccc(-c4ccccc4[N+](=O)[O-])o3)s2)cc1,-23.6,15.4,-18.5,27.4*,50.0*,46.3*
CCC(Oc1ccc2ccccc2c1)C(=O)O (stereo unspecified),-0.7,12.0,-30.7,21.4*,6.7,7.0
COCCn1c(=S)[nH]c2cc(C(=O)N3CCc4ccccc4C3)ccc2c1=O,-29.6,x,-26.7,10.2,x,x
CCN1/C(=C/C(C)=C/c2sc3ccccc3[n+]2CC)Sc2ccccc21,-12.3,x,4.2,106.5*,79.0*,53.4*
Cc1ccc(OCCn2cnc3sc(C(N)=O)c(C)c3c2=O)cc1,-28.5,x,-22.8,8.8,x,x
Cc1cc(C)n2c(=O)c3ccc(Cl)cc3nc2c1C#N,7.3,x,5.2,2.9,x,x
Brc1ccc(-c2csc(Nc3nc(-c4ccc(Br)cc4)cs3)n2)cc1,-11.4,x,-11.6,x,x,x
COc1cccc(OC)c1OCCCCCc1c(C)n[nH]c1C,1.8,-0.7,9.2,-3.0,x,x
COC(=O)c1ccc(N=Cc2c(-c3ccccc3)[nH][nH]c2=O)cc1,9.6,x,0.5,-2.2,x,x
O=C1CCCN1CCCNC(=S)Nc1ccc(Br)cc1Cl,-5.9,x,3.5,-0.6,x,x
CC1CN(CC(O)COc2ccc(C(=O)c3ccccc3)cc2)CC(C)O1 (stereo unspecified),-13.8,1.8,-11.6,0.8,x,x
O=C(CNCc1ccccc1Cl)NCc1ccco1,1.0,x,2.1,-3.7,x,x
CCOC(=O)c1c(-c2ccc(C)o2)csc1NC(=O)CN1CCOCC1,4.9,6.0,-8.5,4.0,x,x
COc1ccccc1NC(=O)COC(=O)/C=C/c1ccc2c(c1)OCO2,-29.1,x,-48.8,26.8*,11.2,7.1
Cc1cc(-c2ccccc2)nc(Oc2ccc(C(C)(C)C)cc2)c1S(C)(=O)=O,-37.5,8.2,-20.8,23.4*,6.5,14.2
Cc1ccc(C)c(-n2cc(CNCCCn3cccn3)c(-c3ccccc3)n2)c1,-19.9,x,-26.0,19.4,x,x
COc1cc(C(=O)Nc2ccc(S(=O)(=O)NC(C)C)cc2)cc(OC)c1OC,-5.0,1.8,-9.5,5.8,x,x
Cc1ccc(-c2ccc(CCC(=O)O)n2NC(N)=S)cc1,-12.9,0.2,0.2,-1.2,x,x
COC(=O)c1ccc(COc2ccccc2/C=N/O)o1,1.5,x,-1.3,x,x,x
CCOC(=O)CNc1ccc2c(c1)OCO2,-19.4,3.7,-14.4,5.3,x,x
CC1CC1C(=O)Nc1nc(-c2ccc(Cl)s2)cs1 (stereo unspecified),7.6,x,-2.3,25.0*,8.5,7.4

# Compound activity (PubChem)
